Calls of active or inactive are those of the source. The calls are words filed in the database; no cut-off is given here.
Key:
[1] = biological target: T1, NAD-dependent protein deacetylase sirtuin-1 (Homo sapiens) (UniProt Q96EB6); test: Activation of full-length GST-tagged recombinant human SIRT1 assessed as enzyme activity obtained with subtraction of intrinsic fluorescence using p53-based untagged peptide as substrate at 50 uM after 30 mins by SIRTainty assay
T1 sequence (whole entry): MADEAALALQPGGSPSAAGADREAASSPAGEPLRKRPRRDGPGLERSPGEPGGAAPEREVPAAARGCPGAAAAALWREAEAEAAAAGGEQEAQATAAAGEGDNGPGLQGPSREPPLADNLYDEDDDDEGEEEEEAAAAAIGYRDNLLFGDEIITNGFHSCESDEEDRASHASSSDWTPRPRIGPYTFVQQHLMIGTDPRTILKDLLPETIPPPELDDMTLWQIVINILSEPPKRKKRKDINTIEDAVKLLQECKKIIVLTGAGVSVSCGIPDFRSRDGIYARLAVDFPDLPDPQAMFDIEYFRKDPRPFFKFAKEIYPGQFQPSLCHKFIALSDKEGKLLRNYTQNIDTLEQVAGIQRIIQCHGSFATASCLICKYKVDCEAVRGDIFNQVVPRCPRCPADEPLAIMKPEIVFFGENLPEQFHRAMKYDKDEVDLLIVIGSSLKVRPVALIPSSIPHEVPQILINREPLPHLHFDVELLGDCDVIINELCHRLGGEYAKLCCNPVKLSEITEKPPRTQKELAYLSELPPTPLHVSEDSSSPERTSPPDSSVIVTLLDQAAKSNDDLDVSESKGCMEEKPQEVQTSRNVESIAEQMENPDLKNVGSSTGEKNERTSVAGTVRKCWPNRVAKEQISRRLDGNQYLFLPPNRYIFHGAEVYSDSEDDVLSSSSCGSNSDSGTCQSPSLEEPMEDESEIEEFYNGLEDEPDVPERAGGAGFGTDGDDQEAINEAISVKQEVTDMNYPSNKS

[2] = biological target: T1, NAD-dependent protein deacetylase sirtuin-1 (Homo sapiens); test: Activation of full-length GST-tagged recombinant human SIRT1 assessed as enzyme activity obtained without subtraction of intrinsic fluorescence using p53-based untagged peptide as substrate at 50 uM after 30 mins by SIRTainty assay
[3] = biological target: T1, NAD-dependent protein deacetylase sirtuin-1 (Homo sapiens); test: Activation of SIRT1 in […] at 1 uM by fluorimetric assay; assay type: cell-free; conditions: HaCaT, TDE = time-dependent effect
[4] = biological target: T1, NAD-dependent protein deacetylase sirtuin-1 (Homo sapiens); test: Activation of SIRT1 in human HaCaT cells assessed as H4K16 deacetylation at 1 uM after 1 hr by Western blotting method; assay type: cell-based
In short: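 HaCaT cells treated 1 h at 1 µM, DMSO as solvent control. Cells lysed in Laemmli buffer and immunoblotted for acetyl-H4K16 (1:1000), with total histone H4 as loading control. Bands quantified by densitometry. At least three independent experiments.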

[5] = tested on: HaCaT; test: Activation of AMPK/SIRT1 in human HaCaT cells assessed as nitric oxide production at 1 uM incubated for 1 hr by DAF-2D staining-based fluorescence assay; assay type: cell-based
In short: (§1)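 HaCaT keratinocytes grown in DMEM with 10% FBS and antibiotics. Cells treated 1 h (single-point 1 µM; dose-response at 5, 25, 50 µM). 5 µM DAF-2D added to complete medium. Cells then washed in PBS, trypsinized and analysed by flow cytometry for DAF fluorescence (ex 485/em 538 nm). Read-out is % DAF-positive cells relative to DMSO control.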

[6] = biological target: 3',5'-cyclic-AMP phosphodiesterase 4D (Homo sapiens) (UniProt Q08499); test: Inhibition of recombinant human PDE4D assessed as phosphate release using cAMP as substrate at 50 uM after 60 mins by malachite green assay
3',5'-cyclic-AMP phosphodiesterase 4D (Homo sapiens), sequence (Q08499 whole entry): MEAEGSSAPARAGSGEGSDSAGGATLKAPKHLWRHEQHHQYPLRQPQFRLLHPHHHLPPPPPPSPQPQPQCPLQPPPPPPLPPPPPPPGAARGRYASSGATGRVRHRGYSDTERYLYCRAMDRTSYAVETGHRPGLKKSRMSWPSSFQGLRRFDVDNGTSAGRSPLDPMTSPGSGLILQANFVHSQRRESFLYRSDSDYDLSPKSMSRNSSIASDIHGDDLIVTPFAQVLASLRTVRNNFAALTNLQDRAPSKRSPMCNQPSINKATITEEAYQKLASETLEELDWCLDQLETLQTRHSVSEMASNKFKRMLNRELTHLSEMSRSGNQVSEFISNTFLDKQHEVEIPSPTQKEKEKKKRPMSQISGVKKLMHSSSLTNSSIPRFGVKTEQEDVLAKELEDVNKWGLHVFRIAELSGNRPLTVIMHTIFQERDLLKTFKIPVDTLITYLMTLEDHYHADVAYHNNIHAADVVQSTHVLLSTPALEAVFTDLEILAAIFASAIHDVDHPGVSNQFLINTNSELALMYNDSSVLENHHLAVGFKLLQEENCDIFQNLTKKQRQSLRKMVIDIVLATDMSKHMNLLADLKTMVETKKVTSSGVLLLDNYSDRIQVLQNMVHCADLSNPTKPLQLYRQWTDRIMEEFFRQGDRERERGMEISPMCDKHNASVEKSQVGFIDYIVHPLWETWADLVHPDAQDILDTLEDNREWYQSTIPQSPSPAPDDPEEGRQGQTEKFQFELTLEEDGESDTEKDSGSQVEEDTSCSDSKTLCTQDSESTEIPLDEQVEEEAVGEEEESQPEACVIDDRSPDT
In short: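 Recombinant human PDE4D (20 mU) in 10 mM Tris-HCl pH 7.4 with cAMP substrate. Compounds at 50 µM in DMSO; rolipram 10 µM as positive control. Incubated 60 min at 37 °C, then phosphate release measured by malachite green absorbance at 620 nm. Mean of three determinations.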

[7] = tested on: HaCaT; test: Activation of AMPK/SIRT1 in human HaCaT cells assessed as nitric oxide production incubated for 1 hr by DAF-2D staining-based fluorescence assay; assay type: cell-based
In short: as §1

[8] = tested on: Mus musculus; test: Wound healing activity in CD1 mouse assessed as decrease in epithelial gap at 1 uM administered topically on wound everyday for 14 days by biopsy punch assay; assay type: functional, organism-based
In short: (§2)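 Male CD1 mice, 8 weeks old, anaesthetized i.p. with medetomidine 1 mg/kg plus ketamine 75 mg/kg, then biopsy-punch wounded. Compound (1 µM) in 20 µL saline applied directly to the wound daily for 14 days; solvent-treated group as control. Epithelial gap and % wound closure followed over time.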

[9] = tested on: Mus musculus; test: Wound healing activity in CD1 mouse assessed as increased wound closure at 1 uM administered topically on wound everyday for 14 days by biopsy punch assay; assay type: functional, organism-based
In short: as §2

O=C(O)C1=CN(Cc2ccccc2)C=C(C(=O)O)C1c1ccsc1
Activity [1]: 45%
Activity [2]: 56%

Oc1ccc(/C=C/c2cc(O)cc(O)c2)cc1
Activity [3]: Tde
Activity [4]: Active

O=C(O)C1=CN(Cc2ccccc2)C=C(C(=O)O)C1c1ccc2ccccc2c1
Activity [2]: 116%

CCOC(=O)C1=CN(C(=O)c2ccccc2)C=C(C(=O)OCC)C1c1ccc(OC)cc1
Activity [1]: 131%
Activity [2]: 173%

CCOC(=O)C1=CN(Cc2ccccc2)C=C(C(=O)OCC)C1c1cnc2ccccc2c1
Activity [5]: Active
Activity [1]: 283%
Activity [2]: 324%

CCOC(=O)C1=CN(C(=O)c2cnc3ccccc3n2)C=C(C(=O)OCC)C1c1ccccc1
Activity [1]: 165%
Activity [2]: 206%

CCOC(=O)C1=CN(C(=O)c2ccccc2)C=C(C(=O)OCC)C1c1ccccc1C
Activity [1]: 140%
Activity [2]: 183%

O=C(O)C1=CN(Cc2ccccc2)C=C(C(=O)O)C1c1cccs1
Activity [1]: 21%
Activity [2]: 21%

N#CC1=CN(Cc2ccccc2)C=C(C#N)C1c1ccccc1
Activity [1]: 152%
Activity [2]: 193%

NC(=O)C1=CN(Cc2ccccc2)C=C(C(N)=O)C1c1cccs1
Activity [1]: 49%
Activity [2]: 55%

CCOC(=O)C1=CN(Cc2ccccc2)C=C(C(=O)OCC)C1c1ccc(-c2ccccc2)cc1
Activity [1]: 61%
Activity [2]: 61%

CCOC(=O)C1=CN(C(=O)c2ccccc2)C=C(C(=O)OCC)C1c1ccc(C)cc1
Activity [1]: 103%
Activity [2]: 144%

CCOC(=O)C1=CN(Cc2ccccc2)C=C(C(=O)OCC)C1c1ccccc1
inhibition [6]: inactive
Activity [5]: Active
Activity [4]: Active
Activity [1]: 164%
Activity [2]: 217%

NC(=O)C1=CN(Cc2ccccc2)C=C(C(N)=O)C1c1cnc2ccccc2c1
Activity [1]: 147%
Activity [2]: 197%

NC(=O)C1=CN(Cc2ccccc2)C=C(C(N)=O)C1c1nccs1
Activity [1]: 188%
Activity [2]: 231%

CCOC(=O)C1=CN(C(=O)c2ccccc2)C=C(C(=O)OCC)C1c1ccccc1Cl
Activity [1]: 143%
Activity [2]: 184%

CCOC(=O)C1=CN(S(=O)(=O)c2ccccc2)C=C(C(=O)OCC)C1c1ccccc1
Activity [1]: 130%
Activity [2]: 169%

CCOC(=O)C1=CN(Cc2ccccc2)C=C(C(=O)OCC)C1c1ccco1
inhibition [6]: inactive
Activity [5]: Active
Activity [7]: Dose-dependent effect
Activity [3]: Tde
Activity [4]: Active
Activity [8]: Active
Activity [9]: Active
Activity [1]: 64%
Activity [2]: 294%

NC(=O)C1=CN(Cc2ccccc2)C=C(C(=O)O)C1c1ccccc1 (centres undefined)
Activity [1]: 160%
Activity [2]: 149%

CCOC(=O)C1=CN(Cc2ccccc2)C=C(C(=O)OCC)C1c1cccs1
Activity [1]: 117%
Activity [2]: 246%

CCOC(=O)C1=CN(Cc2ccccc2)C=C(C(=O)OCC)C1c1ccc2ccccc2c1
Activity [1]: 100%
Activity [2]: 282%

O=C(O)C1=CN(Cc2ccccc2)C=C(C(=O)O)C1c1cc2ccccc2s1
Activity [1]: 7%
Activity [2]: 38%

O=C(O)C1=CN(Cc2ccccc2)C=C(C(=O)O)C1c1cccc2ccccc12
Activity [1]: 94%
Activity [2]: 108%

CCOC(=O)C1=CN(Cc2ccccc2)C=C(C(=O)O)C1c1ccccc1 (centres undefined)
Activity [1]: 105%
Activity [2]: 196%

CC1=C(C(=O)O)C(c2ccccc2)C(C(=O)O)=C(C)N1Cc1ccccc1
Activity [1]: 102%
Activity [2]: 103%

CCOC(=O)C1=CN(Cc2ccccc2)C=C(C(N)=O)C1c1ccccc1 (centres undefined)
Activity [1]: 108%
Activity [2]: 198%

CCOC(=O)C1=CN(C(=O)OCc2ccccc2)C=C(C(=O)OCC)C1c1ccccc1
Activity [1]: 158%
Activity [2]: 206%

NC(=O)C1=CN(Cc2ccccc2)C=C(C(N)=O)C1c1ccc(-c2ccccc2)cc1
Activity [2]: 96%

CCOC(=O)C1=CN(Cc2ccccc2)C=C(C(=O)OCC)C1c1cncs1
Activity [1]: 133%
Activity [2]: 221%

CCOC(=O)C1=CN(C(=O)c2ccc3ccccc3c2)C=C(C(=O)OCC)C1c1ccccc1
inhibition [6]: inactive
Activity [1]: 207%
Activity [2]: 235%

CC1=C(C(N)=O)C(c2ccccc2)C(C(N)=O)=C(C)N1Cc1ccccc1
Activity [1]: 110%
Activity [2]: 110%

NC(=O)C1=CN(Cc2ccccc2)C=C(C(N)=O)C1c1cccc2ccccc12
Activity [2]: 145%

CCOC(=O)C1=CN(Cc2ccccc2)C=C(C(=O)OCC)C1c1cc2ccccc2s1
Activity [1]: 39%
Activity [2]: 139%

NC(=O)C1=CN(Cc2ccccc2)C=C(C(N)=O)C1c1ccsc1
Activity [1]: 97%
Activity [2]: 218%

CCOC(=O)C1=CN(C(=O)c2cccc3ccccc23)C=C(C(=O)OCC)C1c1ccccc1
Activity [2]: 179%

CCOC(=O)C1=CN(Cc2ccccc2)C=C(C(=O)OCC)C1c1cccc2ccccc12
Activity [2]: 187%

NC(=O)C1=CN(Cc2ccccc2)C=C(C(N)=O)C1c1ccc2ccccc2c1
Activity [1]: 67%
Activity [2]: 128%

CCOC(=O)C1=CN(C(=O)c2ccccc2)C=C(C(=O)OCC)C1c1cccc(Cl)c1
Activity [1]: 127%
Activity [2]: 163%

CCOC(=O)C1=C(C)N(Cc2ccccc2)C(C)=C(C(=O)OCC)C1c1ccccc1
Activity [1]: 114%
Activity [2]: 114%

NC(=O)C1=CN(Cc2ccccc2)C=C(C(N)=O)C1c1cncs1
Activity [1]: 165%
Activity [2]: 194%

O=C(Nc1ccccc1-c1cn2c(CN3CCNCC3)csc2n1)c1cnc2ccccc2n1
Activity [2]: 209%

O=C(O)C1=CN(Cc2ccccc2)C=C(C(=O)O)C1c1nccs1
Activity [1]: 132%
Activity [2]: 174%

CCOC(=O)C1=CN(C(=O)c2ccccc2)C=C(C(=O)OCC)C1c1cccc(C)c1
Activity [1]: 140%
Activity [2]: 186%

CCOC(=O)C1=CN(C(=O)c2cnccn2)C=C(C(=O)OCC)C1c1ccccc1
Activity [1]: 171%
Activity [2]: 242%

O=C(O)C1=CN(Cc2ccccc2)C=C(C(=O)O)C1c1ccc(-c2ccccc2)cc1
inhibition [6]: inactive
Activity [1]: 285%
Activity [2]: 285%

CCOC(=O)C1=CN(C(=O)c2ccccc2)C=C(C(=O)OCC)C1c1ccc(Cl)cc1
Activity [1]: 191%
Activity [2]: 231%

NC(=O)C1=CN(Cc2ccccc2)C=C(C(N)=O)C1c1cc2ccccc2s1
Activity [1]: 37%
Activity [2]: 127%

CCOC(=O)C1=CN(Cc2ccccc2)C=C(C(=O)OCC)C1c1nccs1
Activity [5]: Active
Activity [1]: 282%
Activity [2]: 300%

O=C(O)C1=CN(Cc2ccccc2)C=C(C(=O)O)C1c1cnc2ccccc2c1
Activity [1]: 167%
Activity [2]: 209%

NC(=O)C1=CN(Cc2ccccc2)C=C(C(N)=O)C1c1ccco1
Activity [1]: 62%
Activity [2]: 77%

CCOC(=O)C1=CN(C(=O)c2ccccc2)C=C(C(=O)OCC)C1c1cccc(OC)c1
Activity [1]: 117%
Activity [2]: 156%

O=C(O)C1=CN(Cc2ccccc2)C=C(C(=O)O)C1c1cncs1
Activity [1]: 128%
Activity [2]: 172%

CCOC(=O)C1=CN(C(=O)c2ccccc2)C=C(C(=O)OCC)C1c1ccccc1OC
Activity [1]: 127%
Activity [2]: 170%

Source: ChEMBL document CHEMBL4428023, “1,4-Dihydropyridines Active on the SIRT1/AMPK Pathway Ameliorate Skin Repair and Mitochondrial Function and Exhibit Inhibition of Proliferation in Cancer Cells” (J Med Chem, 2016)
